Data: ChEMBL document CHEMBL2177018, “Identification, synthesis, and biological evaluation of metabolites of the experimental cancer treatment drugs indotecan (LMP400) and indimitecan (LMP776) and investigation of isomerically hydroxylated indenoisoquinoline analogues as topoisomerase I poisons” (J Med Chem, 2012)
Values belong to the compound of their own block, whether it stands above or below them. The source made the active and inactive calls. No cut-off for these calls is given here.

Experiments:
[1] = target: T1, DNA topoisomerase 1 (Homo sapiens) (UniProt P11387); assay: Inhibition of human recombinant Top1-mediated DNA cleavage after 20 mins by […] analysis relative to camptothecin; set-up: concentration or dose not given beside the values
T1 sequence (whole entry): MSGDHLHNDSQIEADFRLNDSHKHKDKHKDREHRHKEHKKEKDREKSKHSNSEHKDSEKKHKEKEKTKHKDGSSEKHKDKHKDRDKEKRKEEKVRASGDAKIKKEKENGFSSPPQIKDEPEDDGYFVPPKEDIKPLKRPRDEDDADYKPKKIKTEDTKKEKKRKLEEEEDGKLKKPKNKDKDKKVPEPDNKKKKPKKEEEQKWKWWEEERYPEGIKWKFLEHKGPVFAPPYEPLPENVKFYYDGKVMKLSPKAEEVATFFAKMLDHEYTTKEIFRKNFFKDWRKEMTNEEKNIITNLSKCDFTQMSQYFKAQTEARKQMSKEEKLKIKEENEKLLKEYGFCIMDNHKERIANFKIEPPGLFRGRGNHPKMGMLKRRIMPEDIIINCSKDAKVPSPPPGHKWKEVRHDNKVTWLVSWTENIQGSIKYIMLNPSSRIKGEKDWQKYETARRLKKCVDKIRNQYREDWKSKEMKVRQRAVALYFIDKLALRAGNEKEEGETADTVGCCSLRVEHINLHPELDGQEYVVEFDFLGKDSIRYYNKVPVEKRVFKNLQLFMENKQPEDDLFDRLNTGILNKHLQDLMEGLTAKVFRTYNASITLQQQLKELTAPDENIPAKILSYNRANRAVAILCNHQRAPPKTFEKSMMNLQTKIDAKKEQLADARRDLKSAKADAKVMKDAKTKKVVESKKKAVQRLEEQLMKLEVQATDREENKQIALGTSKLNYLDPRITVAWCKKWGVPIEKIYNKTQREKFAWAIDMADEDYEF
In short: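 Baculovirus-purified human recombinant Top1 with ~2 nM 117-bp oligonucleotide, 3′-end 32P-labelled. Compounds at 0.1–100 μM, room temperature 20 min, stopped with 0.5% SDS. 20% denaturing PAGE, phosphorimaging. Cleavage graded against 1 μM camptothecin.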

DU-145 = assay: Antiproliferative activity against human DU145 cells; type: functional
In short: (§1)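 NCI-60 human tumour cell line panel. Initial one-dose pre-screen at 10−5 molar, then five concentrations from 10−8 to 10−4 molar. GI50 taken as the concentration giving 50% growth inhibition.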

MCF7 = assay: Antiproliferative activity against human MCF7 cells; type: functional; in short: as §1
SN12C = assay: Antiproliferative activity against human SN12C cells; type: functional; in short: as §1
UACC-62 = assay: Antiproliferative activity against human UACC62 cells; type: functional; in short: as §1
OVCAR-3 = assay: Antiproliferative activity against human OVCAR3 cells; type: functional; in short: as §1
SF-539 = assay: Antiproliferative activity against human SF539 cells; type: functional; in short: as §1
HCT-116 = assay: Antiproliferative activity against human HCT116 cells; type: functional; in short: as §1
HOP-62 = assay: Antiproliferative activity against human HOP62 cells; type: functional; in short: as §1
Liver microsomes [2] = assay: Drug metabolism in human liver microsomes assessed as formation of 5,6-Dihydro-3-hydroxy-2-methoxy-8,9-methylenedioxy-6-3- [(morpholino)propyl)]-5,11-dioxo-11H-indeno[1,2-c]- isoquinoline at 10 uM after 60 mins in presence of NADPH; type: ADME, Microsome; conditions: 1 h
In short: (§2)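 Substrate at 10 μM with pooled human liver microsomes (15 donors, mixed gender; 1 mg/mL protein) in 50 mM phosphate, pH 7.4, 37 °C. After 5 min preincubation, 1 mM NADPH started a 60 min reaction. Stopped on ice with acidified acetonitrile; supernatant dried, redissolved, LC-MS and LC-MS/MS. Controls lacked microsomes or NADPH.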

Liver microsomes [3] = assay: Drug metabolism in human liver microsomes assessed as formation of 8,9-Dihydroxy-2,3-dimethoxy-6-(3-morpholinopropyl)-5Hindeno[ 1,2-c]isoquinoline-5,11(6H)-dione at 10 uM after 60 mins in presence of NADPH; type: ADME, Microsome; conditions: 1 h; in short: as §2
Liver microsomes [4] = assay: Drug metabolism in human liver microsomes assessed as formation of 5,6-Dihydro-3-hydroxy-6-3-(1H-imidazol-1-yl)propyl)-2-methoxy- 8,9-methylenedioxy-5,11-dioxo-11H-indeno[1,2-c]- isoquinoline at 10 uM after 60 mins in presence of NADPH; type: ADME, Microsome; in short: as §2
Liver microsomes [5] = assay: Drug metabolism in human liver microsomes assessed as formation of 6-(3-(1H-Imidazol-1-yl)propyl)-8,9-dihydroxy-2,3-dimethoxy-5H-indeno[1,2-c]isoquinoline-5,11(6H)-dione at 10 uM after 60 mins in presence of NADPH; type: ADME, Microsome; in short: as §2

SMILES: COc1cc2c(cc1O)-c1c(c3cc(OC)c(OC)cc3c(=O)n1CCCn1ccnc1)C2=O
inhibition [1]: 50% | GI50 (DU-145): > 100000 nM | GI50 (MCF7): 50 nM | GI50 (UACC-62): 331 nM | GI50 (OVCAR-3): > 100000 nM | GI50 (HCT-116): > 100000 nM | GI50 (HOP-62): > 100000 nM

SMILES: COc1cc2c(cc1O)C(=O)c1c-2n(CCCn2ccnc2)c(=O)c2cc(OC)c(OC)cc12
inhibition [1]: Active | GI50 (DU-145): < 10 nM | GI50 (MCF7): < 10 nM | GI50 (SN12C): < 10 nM | GI50 (UACC-62): < 10 nM | GI50 (OVCAR-3): 20 nM | GI50 (SF-539): < 10 nM | GI50 (HCT-116): < 10 nM | GI50 (HOP-62): < 10 nM

SMILES: COc1cc2c3c(n(CCCN4CCOCC4)c(=O)c2cc1OC)-c1cc(O)c(O)cc1C3=O
inhibition [1]: Active | GI50 (DU-145): 490 nM | GI50 (MCF7): 50 nM | GI50 (SN12C): 65 nM | GI50 (UACC-62): 78 nM | GI50 (OVCAR-3): 501 nM | GI50 (SF-539): 148 nM | GI50 (HCT-116): 407 nM | GI50 (HOP-62): 371 nM

SMILES: COc1cc2c3c(n(CCCn4ccnc4)c(=O)c2cc1OC)-c1cc(O)c(O)cc1C3=O
inhibition [1]: 50% | GI50 (DU-145): 100 nM | GI50 (MCF7): 20 nM | GI50 (SN12C): 30 nM | GI50 (UACC-62): < 10 nM | GI50 (OVCAR-3): 407 nM | GI50 (SF-539): 10 nM | GI50 (HCT-116): 229 nM | GI50 (HOP-62): 40 nM

SMILES: COc1cc2c3c(n(CCCN4CCOCC4)c(=O)c2cc1OC)-c1cc2c(cc1C3O)OCO2 (centres undefined)
inhibition [1]: 50% | GI50 (DU-145): 2630 nM | GI50 (MCF7): 646 nM | GI50 (SN12C): 3390 nM | GI50 (UACC-62): 776 nM | GI50 (OVCAR-3): 4790 nM | GI50 (SF-539): 2400 nM | GI50 (HCT-116): 2400 nM | GI50 (HOP-62): 2090 nM

SMILES: COc1cc2c3c(n(CCCn4ccnc4)c(=O)c2cc1OC)-c1cc2c(cc1C3O)OCO2 (centres undefined)
inhibition [1]: 50% | GI50 (DU-145): 407 nM | GI50 (MCF7): 427 nM | GI50 (SN12C): 501 nM | GI50 (UACC-62): 372 nM | GI50 (OVCAR-3): 1950 nM | GI50 (SF-539): 479 nM | GI50 (HCT-116): 1350 nM | GI50 (HOP-62): 549 nM

SMILES: COc1cc2c(=O)n(CCCn3ccnc3)c3c(c2cc1O)C(=O)c1cc2c(cc1-3)OCO2
inhibition [1]: Active | GI50 (DU-145): < 10 nM | GI50 (SN12C): < 10 nM | GI50 (UACC-62): 30 nM | GI50 (OVCAR-3): 70 nM | GI50 (SF-539): < 10 nM | GI50 (HCT-116): 20 nM | GI50 (HOP-62): < 10 nM

SMILES: COc1cc2c3c(n(CCCn4ccnc4)c(=O)c2cc1O)-c1cc2c(cc1C3=O)OCO2
inhibition [1]: Active | GI50 (DU-145): < 10 nM | GI50 (MCF7): < 10 nM | GI50 (SN12C): < 10 nM | GI50 (UACC-62): < 10 nM | GI50 (OVCAR-3): 30 nM | GI50 (SF-539): < 10 nM | GI50 (HCT-116): < 10 nM | GI50 (HOP-62): < 10 nM

SMILES: COc1cc2c3c(n(CCCn4ccnc4)c(=O)c2cc1OC)-c1cc2c(cc1C3=O)OCO2 [INDIMITECAN]
Drug metabolism (Liver microsomes [4]): Active | Drug metabolism (Liver microsomes [5]): Active

The next lines start with results.

inhibition [1]: 75% | GI50 (DU-145): < 10 nM | GI50 (MCF7): < 10 nM | GI50 (OVCAR-3): 30 nM | GI50 (HCT-116): 20 nM
SMILES: COc1cc2c3c(n(CCCN4CCOCC4)c(=O)c2cc1O)-c1cc2c(cc1C3=O)OCO2
GI50 (SN12C): < 10 nM | GI50 (UACC-62): < 10 nM | GI50 (SF-539): < 10 nM | GI50 (HOP-62): 10 nM

inhibition [1]: 50% | GI50 (DU-145): 257 nM | GI50 (MCF7): 144 nM | GI50 (OVCAR-3): 871 nM | GI50 (HCT-116): 279 nM
SMILES: COc1cc2c(=O)n(CCCN3CCOCC3)c3c(c2cc1O)C(=O)c1cc2c(cc1-3)OCO2
GI50 (SN12C): 195 nM | GI50 (UACC-62): 282 nM | GI50 (SF-539): 335 nM | GI50 (HOP-62): 257 nM

inhibition [1]: 75% | GI50 (DU-145): 204 nM | GI50 (MCF7): 30 nM | GI50 (OVCAR-3): 8320 nM | GI50 (HCT-116): 2340 nM
SMILES: COc1cc2c(cc1O)-c1c(c3cc(OC)c(OC)cc3c(=O)n1CCCN1CCOCC1)C2=O
GI50 (SN12C): 191 nM | GI50 (UACC-62): 70 nM | GI50 (SF-539): 282 nM | GI50 (HOP-62): 180 nM

Drug metabolism (Liver microsomes [2]): Active | Drug metabolism (Liver microsomes [3]): Active
SMILES: COc1cc2c3c(n(CCCN4CCOCC4)c(=O)c2cc1OC)-c1cc2c(cc1C3=O)OCO2 [INDOTECAN]

inhibition [1]: Active | GI50 (DU-145): 20 nM | GI50 (MCF7): 20 nM | GI50 (OVCAR-3): 30 nM | GI50 (HCT-116): 30 nM
SMILES: COc1cc2c(cc1O)C(=O)c1c-2n(CCCN2CCOCC2)c(=O)c2cc(OC)c(OC)cc12
GI50 (SN12C): 20 nM | GI50 (UACC-62): 20 nM | GI50 (SF-539): 20 nM | GI50 (HOP-62): 20 nM
